Results published in ChEMBL document CHEMBL4610005, “Discovery of a new class of PROTAC BRD4 degraders based on a dihydroquinazolinone derivative and lenalidomide/pomalidomide” (Bioorg Med Chem, 2020).
The source made the active and inactive calls. The rule behind the calls is not given here.

Key:
[1] = target: T1, Bromodomain-containing protein 4 (Homo sapiens, UniProt O60885)
[2] = target: T1, Bromodomain-containing protein 4; settings: at 500 nM
HL-60 = assay: Antiproliferative activity against human HL60 cells assessed as reduction in cell viability at 2.5 uM incubated for 72 hrs by cell titer glo assay; type: functional, cell-based
Outline: (§1)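 Cells seeded and held 24 h at 37 °C, 5% CO2, then exposed to compound at a single 2.5 μM for 72 h under the same conditions. Viability was read by CellTiter-Glo luminescence after 10 min shaking and 2 min signal stabilisation at room temperature. Percent inhibition is the mean of three independent experiments.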

Raji = assay: Antiproliferative activity against human Raji cells assessed as reduction in cell viability at 2.5 uM incubated for 72 hrs by cell titer glo assay; type: functional, cell-based
Outline: as §1

THP-1 [3] = assay: Antiproliferative activity against human THP1 cells assessed as reduction in cell viability at 2.5 uM incubated for 72 hrs by cell titer glo assay; type: functional, cell-based
Outline: as §1

THP-1 [4] = assay: Antiproliferative activity against human THP1 cells assessed as reduction in cell viability incubated for 72 hrs by cell titer glo assay; type: functional, cell-based; settings: THP-1, 72 h
Outline: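 THP-1 cells were seeded and held 24 h at 37 °C, 5% CO2, then given serially diluted compound in medium for 72 h. Proliferation was read by CellTiter-Glo luminescence. IC50 was fitted from the dose-response and reported as mean ± SD of three independent assays.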

[5] = target: T2, Protein cereblon/Bromodomain-containing protein 4 (Homo sapiens) (UniProt O60885+Q96SW2); assay: Protac activity at CRBN/BRD4 in human THP1 cells assessed as increase in BRD4 degradation at 3 uM incubated for 3 hrs by Western blot analysis; type: cell-based; settings: THP-1
Outline: (§2)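 THP-1 cells were plated at 2×10^6 cells/well and treated for 3 h. Lysis was in RIPA buffer with protease inhibitors. 30 μg of lysate per lane was run on SDS-PAGE and blotted to PVDF. Membranes were probed with antibodies to BRD4 and c-Myc, with GAPDH as loading control.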

[6] = target: T1, Bromodomain-containing protein 4; remark: listed apart in the source
[7] = target: T2, Protein cereblon/Bromodomain-containing protein 4 (Homo sapiens); assay: Protac activity at CRBN/BRD4 in human THP1 cells assessed as decrease in c-Myc suppression at 1 uM incubated for 3 hrs by Western blot analysis; type: cell-based; settings: THP-1
Outline: as §2

T2 sequence (Q96SW2 whole entry, looked up, other chains not shown): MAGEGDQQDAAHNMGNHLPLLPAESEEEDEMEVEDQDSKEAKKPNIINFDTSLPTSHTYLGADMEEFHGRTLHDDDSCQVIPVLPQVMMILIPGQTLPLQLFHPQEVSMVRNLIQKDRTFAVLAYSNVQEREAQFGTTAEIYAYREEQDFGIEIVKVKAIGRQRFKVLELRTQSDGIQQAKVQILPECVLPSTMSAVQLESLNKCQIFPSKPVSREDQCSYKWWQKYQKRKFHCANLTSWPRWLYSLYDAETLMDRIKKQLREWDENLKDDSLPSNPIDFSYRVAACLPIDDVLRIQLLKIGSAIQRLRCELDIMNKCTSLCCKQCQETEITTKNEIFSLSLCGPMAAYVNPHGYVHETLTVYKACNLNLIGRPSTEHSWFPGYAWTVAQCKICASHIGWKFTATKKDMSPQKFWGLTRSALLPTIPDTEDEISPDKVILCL

| Structure (SMILES) | IC50 [1] [nM] | inhibition [2] [%] | inhibition (HL-60) | inhibition (Raji) | inhibition (THP-1 [3]) | IC50 (THP-1 [4]) [nM] | Activity [5] | IC50 [6] [nM] | Activity [7] |
| --- | --- | --- | --- | --- | --- | --- | --- | --- | --- |
| Cc1noc(C)c1-c1ccc2c(c1)C(c1ccccc1)N(CC(=O)NCCCC(=O)Nc1cccc3c1CN(C1CCC(=O)NC1=O)C3=O)C(=O)N2C (stereo unspecified) | 138 | 89 |  |  |  |  |  |  |  |
| Cc1noc(C)c1-c1ccc2c(c1)C(c1ccccc1)N(Cc1cn(CCOCCOCCOCCOCC(=O)Nc3cccc4c3C(=O)N(C3CCC(=O)NC3=O)C4=O)nn1)C(=O)N2C (stereo unspecified) | 173 | 60 |  |  |  |  |  |  |  |
| Cc1noc(C)c1-c1ccc2c(c1)C(c1ccccc1)N(CC(=O)NCCCCCCC(=O)Nc1cccc3c1CN(C1CCC(=O)NC1=O)C3=O)C(=O)N2C (stereo unspecified) | 80.6 | 100 |  |  |  |  |  |  |  |
| Cc1noc(C)c1-c1ccc2c(c1)C(c1ccccc1)N(CC(=O)NCCCCCC(=O)Nc1cccc3c1CN(C1CCC(=O)NC1=O)C3=O)C(=O)N2C (stereo unspecified) | 99.1 | 98 |  |  |  |  |  |  |  |
| Cc1noc(C)c1-c1ccc2c(c1)C(c1ccccc1)NC(=O)N2C (stereo unspecified) | 46.4 | 100 | Active | Active | Active | 3260 | inactive |  |  |
| Cc1noc(C)c1-c1ccc2c(c1)C(c1ccccc1)N(Cc1cn(CCOCCOCCOCCOCC(=O)Nc3cccc4c3CN(C3CCC(=O)NC3=O)C4=O)nn1)C(=O)N2C (stereo unspecified) | 22.6 | 100 | Active | Active | Active |  |  |  |  |
| Cc1noc(C)c1-c1ccc2c(c1)C(c1ccccc1)N(Cc1cn(CCOCCOCCOCC(=O)Nc3cccc4c3C(=O)N(C3CCC(=O)NC3=O)C4=O)nn1)C(=O)N2C (stereo unspecified) | 68.5 | 86 | Active | Active | Active | 1750 |  |  |  |
| Cc1noc(C)c1-c1ccc2c(c1)C(c1ccccc1)N(C)C(=O)N2 (stereo unspecified) |  |  |  |  |  |  |  | 44 |  |
| Cc1sc2c(c1C)C(c1ccc(Cl)cc1)=N[C@@H](CC(=O)OC(C)(C)C)c1nnc(C)n1-2 |  |  | Active | Active | Active |  |  |  |  |
| Cc1noc(C)c1-c1ccc2c(c1)C(c1ccccc1)N(CC(=O)NCCCCC(=O)Nc1cccc3c1CN(C1CCC(=O)NC1=O)C3=O)C(=O)N2C (stereo unspecified) | 134 | 91 |  |  |  |  |  |  |  |
| Cc1noc(C)c1-c1ccc2c(c1)C(c1ccccc1)N(CC(=O)NCCCCCCCC(=O)Nc1cccc3c1CN(C1CCC(=O)NC1=O)C3=O)C(=O)N2C (stereo unspecified) | 68.3 | 96 |  |  |  |  |  |  |  |
| Cc1noc(C)c1-c1ccc2c(c1)C(c1ccccc1)N(CCCCC(=O)Nc1cccc3c1CN(C1CCC(=O)NC1=O)C3=O)C(=O)N2C (stereo unspecified) | 144 | 90 |  |  |  |  |  |  |  |
| Cc1noc(C)c1-c1ccc2c(c1)C(c1ccccc1)N(CC(=O)NCCC(=O)Nc1cccc3c1CN(C1CCC(=O)NC1=O)C3=O)C(=O)N2C (stereo unspecified) | 132 | 94 |  |  |  |  |  |  |  |
| Cc1noc(C)c1-c1ccc2c(c1)C(c1ccccc1)N(CCCCCC(=O)Nc1cccc3c1CN(C1CCC(=O)NC1=O)C3=O)C(=O)N2C (stereo unspecified) | 135 | 93 |  |  |  |  |  |  |  |
| Cc1noc(C)c1-c1ccc2c(c1)C(c1ccccc1)N(Cc1cn(CCOCC(=O)Nc3cccc4c3CN(C3CCC(=O)NC3=O)C4=O)nn1)C(=O)N2C (stereo unspecified) | 14.2 | 99 | Active | Active | Active | 1830 |  |  |  |
| Cc1noc(C)c1-c1ccc2c(c1)C(c1ccccc1)N(Cc1cn(CCOCCOCC(=O)Nc3cccc4c3CN(C3CCC(=O)NC3=O)C4=O)nn1)C(=O)N2C (stereo unspecified) | 15.4 | 100 | Active | Active | Active |  |  |  |  |
| Cc1noc(C)c1-c1ccc2c(c1)C(c1ccccc1)N(Cc1cn(CCOCC(=O)Nc3cccc4c3C(=O)N(C3CCC(=O)NC3=O)C4=O)nn1)C(=O)N2C (stereo unspecified) | 41.8 | 99 | Active | Active | Active | 810 |  |  | Active |
| Cc1noc(C)c1-c1ccc2c(c1)C(c1ccccc1)N(Cc1cn(CCOCCOCC(=O)Nc3cccc4c3C(=O)N(C3CCC(=O)NC3=O)C4=O)nn1)C(=O)N2C (stereo unspecified) | 67.7 | 93 | Active | Active | Active | 1660 |  |  |  |
| Cc1noc(C)c1-c1ccc2c(c1)C(c1ccccc1)N(Cc1cn(CCOCCOCCOCC(=O)Nc3cccc4c3CN(C3CCC(=O)NC3=O)C4=O)nn1)C(=O)N2C (stereo unspecified) | 22.1 | 100 | Active | Active | Active |  |  |  |  |
| Cc1noc(C)c1-c1ccc2c(c1)C(c1ccccc1)N(CCCCCCC(=O)Nc1cccc3c1CN(C1CCC(=O)NC1=O)C3=O)C(=O)N2C (stereo unspecified) | 118 | 96 |  |  |  |  |  |  |  |
